Holding throughout (type): functional
Test [1] relates to P388. The test can be described thus: In vitro inhibition of P388 murine leukemia cell (S/ADR) growth. The note with it: Mus musculus; for pEC50: read-out: ED50 (the source's name). In short, it runs like this:
(§1)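 P388 murine leukemia cells (S/ADR) or multidrug-resistant P388/ADR subline (R/ADR), kept exponential in suspension in RPMI 1640 + 10% heat-inactivated FCS, 10 μM 2-mercaptoethanol, penicillin/streptomycin; seeded 10⁵ cells/mL, exposed to graded concentrations for 4 days. Density counted daily by Coulter counter; growth rate from linear regression of log density vs time, expressed as % of control; ED50 read from dose-effect curves.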

Test [2] has as its system P388. Kind of test: In vitro inhibition of P388 murine leukemia cell (R/ADR) growth. The note with it: Mus musculus; for pEC50: read-out: ED50 (the source's name). In short, it runs like this:
as §1

The species entered for a further test is Mus musculus. Kind of test: Lethal dose against DBA/2 mice was determined.
A short description of test [3]: T/C ratio of the compound.
Test [4] can be described thus: T/C ratio with the optimal dose mg/Kg in parenthesis.

pEC50: −log10 of the molar value.

As to `NCCNCCCCCCNc1cccc2c1C(=O)c1ccccc1C2=O`, the values for the pEC50 in the test on P388 [1] and with P388 [2] were 5.35 and 5.10, respectively. This compound registered an LD50 in the test listed under Mus musculus of 200 mg/kg.
For “cis-Bis[[3-(anthraquinon-1-ylamino)dodecyl]amide]diiodoplatinum”, the figures for the ED50 with P388 [1] and with P388 [2] were 60 µM and > 60 µM, respectively.
For `NCCCOc1cccc2c1C(=O)c1ccccc1C2=O`, the values for the pEC50 in the test on P388 [1] and with P388 [2] were 5.00 and < 5.00, respectively.
As to `NCCCCNc1cccc2c1C(=O)c1ccccc1C2=O`, the pEC50 was 4.40 in the test on P388 [1] and 4.30 in the test on P388 [2]. In the test filed under Mus musculus, this compound showed a median lethal dose (LD50) of 200 mg/kg.
In the case of “cis-Bis[[3-(anthraquinon-1-yloxy)propyl]amide]dichloroplatinum”, the ED50 in the test on P388 [1] and with P388 [2] was > 10 µM in each case.
Turning to “cis-Bis[[3-(anthraquinon-1-ylamino)hexyl]amide]dichloroplatinum”, the ED50 in the test on P388 [1] and in the test with P388 [2] was > 60 µM each time.
With “[[2-[[2-(Anthraquinon-1-ylamino)ethyl]amino]ethyl]-amine-N,N']diiodoplatinum”, the ED50 came to 4.5 µM in the test on P388 [1] and 12 µM in the test with P388 [2].
Consider CISPLATIN, for which the ED50 in the test with P388 [1] was 0.19 µM; with P388 [2], 1.4 µM. In addition, the T/C in test [3] turned out to be 134. In the test listed under Mus musculus, this compound registered a 50% lethal dose (LD50) of 6.6 mg/kg.
Regarding `NCCCCCCCCCCCCNc1cccc2c1C(=O)c1ccccc1C2=O`, the pEC50 in the test with P388 [1] is 4.22; in the test with P388 [2] it was 4.70.
As to “[[2-[[2-(Anthraquinon-1-ylamino)ethyl]amino]ethyl]-amine-N,N']dichloroplatinum”, in test [4], the T/C was found to be 126. Further, the ED50 in the test with P388 [1] was 0.2 µM; in the test on P388 [2], > 60 µM. Also, in the test listed under Mus musculus, the median lethal dose (LD50) was > 28 mg/kg.
As to `NCCNCCCNc1cccc2c1C(=O)c1ccccc1C2=O`, the pEC50 is 5.35 in the test with P388 [1] and 5.10 with P388 [2].
For `O=C1c2ccccc2C(=O)c2c(NCCCNCCNCCO)cccc21` the same measures were 4.70 and < 5.00.
On to `NCCNCCCOc1cccc2c1C(=O)c1ccccc1C2=O`, for which the pEC50 with P388 [1] was 5.22; with P388 [2], 4.22.
As for `NCCNCCNc1cccc2c1C(=O)c1ccccc1C2=O`, the pEC50 with P388 [1] was 5.35; in the test on P388 [2], 5.10.
“[[2-[[6-(Anthraquinon-1-ylamino)hexyl]amino]ethyl]-amine-N,N']dichloroplatinum”: the figures for the ED50 in the test on P388 [1] and in the test on P388 [2] were 45 µM and > 60 µM, respectively.
The matching figures for “[[2-[[3-(Anthraquinon-1-ylamino)propyl]amino]ethyl](2-hydroxyethyl)-amine-N,N']dichloroplatinum”: > 30 µM and > 60 µM.
With `NCCCNc1cccc2c1C(=O)c1ccccc1C2=O`, the pEC50 with P388 [1] was 4.70; with P388 [2], 4.35.
Take “cis-Bis[[3-(anthraquinon-1-ylamino)butyl]amide]dichloroplatinum”: the ED50 with P388 [1] was 8 µM; in the test on P388 [2] it was > 60 µM.
On to “[[2-[[3-(Anthraquinon-1-ylamino)propyl]amino]ethyl]-amine-N,N']dichloroplatinum”, for which the T/C in test [4] turned out to be 130. For the same compound, the ED50 is 0.45 µM in the test with P388 [1] and > 60 µM with P388 [2]. The LD50 in the test listed under Mus musculus was > 28 mg/kg.
As to “cis-Bis[[3-(anthraquinon-1-ylamino)dodecyl]amide]dichloroplatinum”, the figures for the ED50 with P388 [1] and in the test with P388 [2] were 60 µM and > 60 µM, respectively.
As for `NCCNCCOCCOc1cccc2c1C(=O)c1ccccc1C2=O`, the pEC50 with P388 [1] is 6.70; in the test on P388 [2], < 4.22.
“cis-Bis[[3-(anthraquinon-1-ylamino)hexyl]amide]diiodoplatinum”: the ED50 in the test on P388 [1] and in the test with P388 [2] was > 60 µM each time.
Regarding “cis-Bis[[3-(anthraquinon-1-ylamino)propyl]amide]diiodoplatinum”, the figures for the ED50 with P388 [1] and in the test on P388 [2] were 40 µM and > 60 µM, respectively.
As for “[[2-[[3-(Anthraquinon-1-yloxy)propyl]amino]ethyl]-amine-N,N']dichloroplatinum”, in test [4], the T/C came out at 120. Moreover, the ED50 in the test on P388 [1] was determined as 0.45 µM; in the test with P388 [2], 12 µM. Also, the 50% lethal dose (LD50) in the test filed under Mus musculus is > 28 mg/kg.
As for “cis-Bis[[3-(anthraquinon-1-yloxy)propyl]amide]diiodoplatinum”, the ED50 in the test with P388 [1] and in the test with P388 [2] was > 10 µM each time.
As to Pt(en)Cl2, the ED50 in the test on P388 [1] came to 6 µM; in the test with P388 [2], 20 µM.
“cis-Bis[[3-(anthraquinon-1-ylamino)butyl]amide]diiodoplatinum”: the ED50 was 40 µM in the test on P388 [1] and > 60 µM in the test with P388 [2].
`NCCCCCCNc1cccc2c1C(=O)c1ccccc1C2=O`: the pEC50 with P388 [1] and in the test on P388 [2] was 4.35 each time. This compound showed an LD50 in the test filed under Mus musculus of 133 mg/kg.

In general, LD50 refers to the dose expected to kill half of the subjects tested. Low values mean greater toxicity, high ones lower toxicity.

For the origin of these results see ChEMBL document CHEMBL1125744, “Preparation, characterization, and anticancer activity of a series of cis-PtCl2 complexes linked to anthraquinone intercalators” (1991).
